Results taken from ChEMBL document CHEMBL1151782, “Evaluation of new migrastatin and dorrigocin congeners unveils cell migration inhibitors with dramatically improved potency” (Bioorg Med Chem Lett, 2008).

Key:
MDA-MB-231 [1] = experiment: Cytotoxicity against human MDA-MB-231 cells; assay type: functional, cell-based
MDA-MB-231 [2] = experiment: Inhibition of human MDA-MB-231 cell migration after 4 days by scratch wound healing assay; assay type: functional, cell-based; details: MDA-MB-231, 96 h
How it was run: (§1)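 Wounds were scratched through confluent cell monolayers with a floating pin tool, then compounds were added at concentrations chosen to avoid cytotoxicity. Plates were incubated 4 days at 37°C, then fixed and stained. Fluorescence in the wound area quantified wound closure, and IC50 for inhibition of wound healing was reported.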

4T1 [3] = experiment: Cytotoxicity against […] cells; assay type: functional, cell-based
4T1 [4] = experiment: Inhibition of cell migration of mouse 4T1 cells after 4 days by scratch wound healing assay; assay type: functional, cell-based; details: 4T1, 96 h; how it was run: as §1
[5] = Metabolic stability in mouse plasma assessed as half life; assay type: ADME, cell-free

| SMILES | IC50 (MDA-MB-231 [1]) [µM] | IC50 (MDA-MB-231 [2]) [µM] | IC50 (4T1 [3]) [µM] | IC50 (4T1 [4]) [µM] | half-life [5] [min] |
| --- | --- | --- | --- | --- | --- |
| CO[C@@H](/C=C/CC/C=C/C(=O)O)[C@@H](O)[C@H](C)[C@@H](O)/C(C)=C/[C@H](C)C(=O)C[C@H](O)CC1CC(=O)NC(=O)C1 | > 100 | > 100 | > 100 | > 100 | – |
| CO[C@H]1/C=C/CC/C=C/C(=O)O[C@H]([C@H](C)C(=O)CCCC2CC(=O)NC(=O)C2)/C(C)=C\[C@@H](C)[C@@H]1O [MIGRASTATIN] | 4.6 | 17 | 5.8 | 14 | 5 |
| C/C(=C\[C@@H](C)[C@H](O)C/C=C/CC/C=C/C(=O)O)[C@H](O)[C@H](C)C(=O)CCCC1CC(=O)NC(=O)C1 | > 100 | > 100 | > 100 | > 100 | – |
| C/C(=C\[C@@H](C)[C@H](O)C/C=C/CC/C=C/C(=O)O)[C@@H](O)[C@H](C)C(=O)CCCC1CC(=O)NC(=O)C1 | > 100 | > 100 | > 100 | > 100 | – |
| C/C1=C/[C@@H](C)C[C@@H](O)/C=C/CC/C=C/C(=O)O[C@@H]1[C@H](C)C(=O)C[C@H](O)CC1CC(=O)NC(=O)C1 | 13 | > 100 | 10 | > 100 | – |
| CO[C@@H](/C=C/CC/C=C/C(=O)O)[C@@H](O)[C@H](C)/C=C(\C)[C@H](O)[C@H](C)C(=O)CCCC1CC(=O)NC(=O)C1 [DORRIGOCIN A] | > 100 | > 100 | > 100 | > 100 | – |
| C/C1=C/[C@@H](C)[C@H](O)[C@@H](O)/C=C/CC/C=C/C(=O)O[C@@H]1[C@H](C)C(=O)CCCC1CC(=O)NC(=O)C1 | > 100 | > 100 | 44 | > 100 | – |
| C/C1=C/[C@@H](C)[C@H](O)C/C=C/CC/C=C/C(=O)O[C@@H]1[C@H](C)C(=O)C[C@H](O)CC1CC(=O)NC(=O)C1 | > 100 | > 100 | > 100 | > 100 | – |
| C/C(=C\[C@H](C)C(=O)CCCC1CC(=O)NC(=O)C1)[C@H](O)[C@@H](C)[C@H](O)C/C=C/CC/C=C/C(=O)O | > 100 | > 100 | > 100 | > 100 | – |
| C/C(=C\[C@@H](C)[C@H](O)[C@@H](O)/C=C/CC/C=C/C(=O)O)[C@H](O)[C@H](C)C(=O)CCCC1CC(=O)NC(=O)C1 | > 100 | > 100 | > 100 | > 100 | – |
| C/C1=C/[C@@H](C)[C@H](O)[C@@H](O)/C=C/CC/C=C/C(=O)O[C@@H]1[C@H](C)C(=O)/C=C/CC1CC(=O)NC(=O)C1 | 29 | > 100 | 32 | > 100 | – |
| C/C1=C/[C@@H](C)[C@H](O)C/C=C/CC/C=C/C(=O)O[C@@H]1[C@H](C)C(=O)CCCC1CC(=O)NC(=O)C1 | > 100 | > 100 | > 100 | > 100 | – |
| C/C(=C\[C@H](C)C(=O)CCCC1CC(=O)NC(=O)C1)[C@H](O)[C@@H](C)[C@H](O)[C@@H](O)/C=C/CC/C=C/C(=O)O | > 100 | > 100 | > 100 | > 100 | – |
| C/C1=C/[C@@H](C)[C@H](O)C/C=C/CC/C=C/C(=O)O[C@@H]1[C@H](C)C(=O)/C=C/CC1CC(=O)NC(=O)C1 | > 100 | > 100 | 8.5 | > 100 | – |
| C/C(=C\[C@@H](C)[C@H](O)[C@@H](O)/C=C/CC/C=C/C(=O)O)[C@@H](O)[C@H](C)C(=O)CCCC1CC(=O)NC(=O)C1 | > 100 | > 100 | > 100 | > 100 | – |
| CO[C@@H](/C=C/CC/C=C/C(=O)O)[C@@H](O)[C@H](C)/C=C(\C)[C@H](O)[C@H](C)C(=O)C[C@H](O)CC1CC(=O)NC(=O)C1 | > 100 | > 100 | 20 | > 100 | – |
| CO[C@H]1/C=C/CC/C=C/C(=O)O[C@H]([C@H](C)C(=O)/C=C/CC2CC(=O)NC(=O)C2)/C(C)=C\[C@@H](C)[C@@H]1O | > 100 | > 100 | > 100 | > 100 | – |
| C/C1=C/[C@@H](C)CC/C=C/CC/C=C/C(=O)O[C@@H]1[C@H](C)C(=O)C[C@H](O)CC1CC(=O)NC(=O)C1 | 1 | 0.07 | 0.98 | > 0.33 | – |
| CO[C@H]1/C=C/CC/C=C/C(=O)O[C@H]([C@H](C)C(=O)C[C@H](O)CC2CC(=O)NC(=O)C2)/C(C)=C\[C@@H](C)[C@@H]1O | 5.2 | 1.8 | 5.3 | 1.8 | – |
| CO[C@@H](/C=C/CC/C=C/C(=O)O)[C@@H](O)[C@H](C)/C=C(\C)[C@@H](O)[C@H](C)C(=O)CCCC1CC(=O)NC(=O)C1 | > 100 | > 100 | > 100 | > 100 | – |
| CO[C@@H](/C=C/CC/C=C/C(=O)O)[C@@H](O)[C@H](C)C(O)/C(C)=C/[C@H](C)C(=O)CCCC1CC(=O)NC(=O)C1 (stereo partly drawn) | > 100 | > 100 | > 100 | > 100 | – |
| C/C(=C\[C@@H](C)CC/C=C/CC/C=C/C(=O)O)[C@@H](O)[C@H](C)C(=O)C[C@H](O)CC1CC(=O)NC(=O)C1 | > 100 | > 100 | 81 | > 100 | – |
| C/C(=C\[C@@H](C)CC/C=C/CC/C=C/C(=O)O)[C@H](O)[C@H](C)C(=O)C[C@H](O)CC1CC(=O)NC(=O)C1 | > 100 | > 100 | > 100 | > 100 | – |
